Laboratory results taken from ChEMBL document CHEMBL3526062, “Role of human UDP-glucuronosyltransferases in the biotransformation of the triazoloacridinone and imidazoacridinone antitumor agents C-1305 and C-1311: highly selective substrates for UGT1A10” (Drug Metab Dispos, 2012).

What was measured:
Format in all cases: ADME
[1] = tested on: Liver microsome; test: Drug metabolism in human liver microsomes assessed as ratio of Vmax to Km for glucuronidation per mg of protein after 60 mins by Michaelis-Menten equation in presence of 3 mM UDP-GlcUA; conditions: 1 h
How it was run: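 Recombinant UGT membrane protein (5 μg; His-tagged UGT1A levels normalized by anti-His Western blot) or single-donor microsomes (20 μg) incubated with substrate 5–1000 μM and 3 mM UDP-GlcUA in […] pH 7.4, 5 mM MgCl2, 5 mM saccharolactone, 2% DMSO, 60 min, 37°C. Ethanol stop, centrifuged, HPLC-UV. Initial velocities fitted to Michaelis-Menten, Hill or substrate-inhibition models; three determinations.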

[2] = molecular target: T1, UDP-glucuronosyltransferase 1A8 (Homo sapiens, UniProt Q9HAW9); test: Activity of human recombinant UGT1A8 expressed in baculovirus-infected Sf9 cells assessed as glucuronidation activity per mg of protein at 100 to 200 uM after 60 mins in presence of 3 mM UDP-GlcUA; conditions: sf9, 1 h
T1 sequence (Q9HAW9 whole entry): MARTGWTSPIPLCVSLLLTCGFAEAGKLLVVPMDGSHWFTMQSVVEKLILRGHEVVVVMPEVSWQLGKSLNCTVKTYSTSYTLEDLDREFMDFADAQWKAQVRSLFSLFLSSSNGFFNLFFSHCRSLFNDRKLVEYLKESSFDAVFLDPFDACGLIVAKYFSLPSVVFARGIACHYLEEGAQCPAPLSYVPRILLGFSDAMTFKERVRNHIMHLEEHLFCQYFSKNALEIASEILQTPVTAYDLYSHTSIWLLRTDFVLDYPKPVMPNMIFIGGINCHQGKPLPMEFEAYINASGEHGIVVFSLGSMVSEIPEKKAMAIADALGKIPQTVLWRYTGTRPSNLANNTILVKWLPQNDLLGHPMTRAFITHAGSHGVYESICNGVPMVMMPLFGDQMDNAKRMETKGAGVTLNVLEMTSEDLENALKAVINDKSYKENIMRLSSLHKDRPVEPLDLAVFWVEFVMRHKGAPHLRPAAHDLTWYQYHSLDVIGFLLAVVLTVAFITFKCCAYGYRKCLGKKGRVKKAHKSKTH
How it was run: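 Screening: 5 μg recombinant UGT protein (His-tag levels normalized) in Tris-HCl pH 7.4, 5 mM MgCl2, 5 mM saccharolactone, 2% DMSO to permeabilize membranes. Substrate at 100 or 200 μM, added in water. Started with 3 mM UDP-GlcUA, 60 min at 37°C, stopped with ethanol, then centrifuged. Glucuronide quantified by reversed-phase C18 HPLC against the substrate response; triplicates.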

[3] = tested on: Liver microsome; test: Drug metabolism in human liver microsomes assessed as metabolite formation treated with C-1305 for 60 mins by ESI-MS/UV-vis spectroscopy in presence of 3 mM UDP-GlcUA; conditions: 1 h
How it was run: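 Recombinant human UGT1A1 or UGT1A9 (5 μg protein), or single-donor human liver or intestinal microsomes (20 μg), incubated in Tris-HCl pH 7.4 with 5 mM MgCl2, 5 mM saccharolactone, 2% DMSO and 100 or 200 μM substrate. Started with UDP-GlcUA, 60 min at 37°C, in triplicate. Product identified by HPLC with positive-ion ESI-MS and UV/Vis spectra, and confirmed by β-glucuronidase hydrolysis.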

[4] = molecular target: T2, UDP-glucuronosyltransferase 1A7 (Homo sapiens, UniProt Q9HAW7); test: Drug metabolism assessed as human recombinant UGT1A7-mediated compound formation treated with C-1305 for 60 mins by ESI-MS/UV-vis spectroscopy in presence of 3 mM UDP-GlcUA; conditions: recombinant enzyme, 1 h
T2 sequence (Q9HAW7 whole entry): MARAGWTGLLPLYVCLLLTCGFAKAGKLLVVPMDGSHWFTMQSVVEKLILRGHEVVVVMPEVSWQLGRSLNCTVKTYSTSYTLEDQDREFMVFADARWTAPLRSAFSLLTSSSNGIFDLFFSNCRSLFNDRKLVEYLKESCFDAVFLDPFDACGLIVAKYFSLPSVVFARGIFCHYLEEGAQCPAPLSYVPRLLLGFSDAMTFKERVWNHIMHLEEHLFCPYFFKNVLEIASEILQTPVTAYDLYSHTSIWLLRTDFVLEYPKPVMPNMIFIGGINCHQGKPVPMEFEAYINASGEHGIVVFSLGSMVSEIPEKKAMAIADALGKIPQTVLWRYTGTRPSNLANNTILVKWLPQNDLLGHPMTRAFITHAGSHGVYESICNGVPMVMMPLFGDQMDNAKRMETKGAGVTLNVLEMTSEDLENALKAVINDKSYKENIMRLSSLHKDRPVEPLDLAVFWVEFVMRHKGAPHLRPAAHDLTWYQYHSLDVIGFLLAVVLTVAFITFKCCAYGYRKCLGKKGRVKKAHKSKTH
How it was run: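 His-tagged recombinant human UGT expressed in baculovirus-infected insect cells, levels normalized by anti-His Western blot; 5 μg membrane protein incubated 60 min at 37°C in […] pH 7.4, 5 mM MgCl2, 5 mM saccharolactone, 2% DMSO, substrate 100 or 200 μM; started with UDP-GlcUA; ethanol stop, centrifuged; supernatant by reversed-phase HPLC-UV/ESI-MS; glucuronide confirmed by β-glucuronidase hydrolysis; triplicate.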

[5] = tested on: Liver microsome; test: Drug metabolism in human liver microsomes assessed as metabolite formation treated with C-1311 for 60 mins by ESI-MS/UV-vis spectroscopy in presence of 3 mM UDP-GlcUA; conditions: 1 h
How it was run: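 Protein (5 μg UGT1A10 or microsomal) incubated with 0.2 mM substrate and 3 mM UDP-GlcUA, 60 min. HPLC on C18 at 25°C with a 15–80% methanol gradient in 0.05 M ammonium formate pH 3.4 at 1 ml/min. ESI positive-ion MS and UV/Vis spectra taken from the peaks. Glucuronide confirmed by 60 min further treatment with 1000 U E. coli β-glucuronidase.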

[6] = molecular target: T3, UDP-glucuronosyltransferase 1A9 (Homo sapiens, UniProt O60656); test: Activity of human recombinant UGT1A9 expressed in baculovirus-infected Sf9 cells assessed as enzyme-mediated glucuronidation per mg protein at 235 uM after 60 mins by Michaelis-Menten equation in presence of 3 mM UDP-GlcUA; conditions: sf9, 1 h
T3 sequence (O60656 whole entry): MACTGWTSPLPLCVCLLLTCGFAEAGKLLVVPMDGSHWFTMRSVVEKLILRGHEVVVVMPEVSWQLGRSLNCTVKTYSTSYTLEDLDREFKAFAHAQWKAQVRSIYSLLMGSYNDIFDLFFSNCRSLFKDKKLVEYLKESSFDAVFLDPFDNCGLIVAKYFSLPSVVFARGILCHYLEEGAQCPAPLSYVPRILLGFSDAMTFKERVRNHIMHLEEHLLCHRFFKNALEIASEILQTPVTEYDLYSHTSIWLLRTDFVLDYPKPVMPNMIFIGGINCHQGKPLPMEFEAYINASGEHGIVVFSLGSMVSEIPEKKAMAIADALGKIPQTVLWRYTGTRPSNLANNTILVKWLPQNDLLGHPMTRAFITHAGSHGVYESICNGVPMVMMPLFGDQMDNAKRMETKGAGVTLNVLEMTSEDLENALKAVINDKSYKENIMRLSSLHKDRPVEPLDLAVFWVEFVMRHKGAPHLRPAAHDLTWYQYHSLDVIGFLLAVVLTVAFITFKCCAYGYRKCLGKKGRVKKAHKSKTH

Row | Compound | Vmax/Km [1] [µL/min] | Drug metabolism [2] [nmol/min/mg] | Drug metabolism [3] | Drug metabolism [4] | Drug metabolism [5] | Drug metabolism [6] [nmol/min/mg]
1 | CN(C)CCCNc1ccc2nnn3c4ccc(O)cc4c(=O)c1c23 | 5.4 | 0.2 | metabolite_detected | metabolite_detected | – | –
2 | CCN(CC)CCNc1ccc2ncn3c4ccc(O)cc4c(=O)c1c23 [C-1311] | 4 | 0.2 | – | – | metabolite_detected | 0.14
